The subject of experiment [1] is Rattus norvegicus. Nature of the experiment: Antidiabetic activity in Wistar albino rat assessed as reduction of blood glucose level administered qd for 9 days by glucose oxidation method (RVb = […] +/- […] mg/dl). It is filed as functional.
The test system of experiment [2] is Rattus norvegicus. In words: Antidiabetic activity in Wistar albino rat assessed as reduction of fasting blood glucose level administered qd for 9 days by oral glucose tolerance test (RVb = 83.33 +/- 1.54 mg/dl). Type of experiment: functional.
Experiment [3] relates to Rattus norvegicus. In words: Antidiabetic activity in Wistar albino rat assessed as reduction of blood glucose level administered qd for 9 days measured after 30 mins last post dose by oral glucose tolerance test (RVb = 183.2 +/- 3.68 mg/dl). It is filed as functional.
The subject of experiment [4] is Rattus norvegicus. Nature of the experiment: Antidiabetic activity in Wistar albino rat assessed as reduction of blood glucose level administered qd for 9 days measured after 90 mins last post dose by oral glucose tolerance test (RVb = 135.7 +/- 2.9 mg/dl). It is filed as functional.
In experiment [5] the test system is Rattus norvegicus. In words: Anticonvulsant activity in Wistar albino rat assessed as time spent on tonic flexion phase at 70 mg/kg by MES test (RVb = 3.12 +/- 0.31 sec). It is filed as functional. The procedure, abridged:
(§1)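 Maximal electroshock (MES) convulsion model in rats. Duration in seconds of the flexion, extensor, clonus and stupor phases was recorded, along with recovery or death. The vehicle control was 1% w/w gum acacia and phenytoin was the reference. Data are mean ± SEM, with P < 0.05 taken as significant.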

Experiment [6] deals with Rattus norvegicus. In words: Anticonvulsant activity in Wistar albino rat assessed as time spent on tonic extensor phase at 70 mg/kg by MES test (RVb = 11 +/- 0.57 sec). It is filed as functional. The procedure, abridged:
as §1

For experiment [7], the system named is Rattus norvegicus. Nature of the experiment: Anticonvulsant activity in Wistar albino rat assessed as time spent on clonic convulsions phase at 70 mg/kg by MES test (RVb = 16.80 +/- 2.50 sec). It is filed as functional. An outline of the steps:
as §1

In experiment [8] the test system is Rattus norvegicus. In words: Anticonvulsant activity in Wistar albino rat assessed as time spent on stupor phase at 70 mg/kg by MES test (RVb = 218.33 +/- 5.80 sec). Type of experiment: functional. The procedure, abridged: as §1
The next experiment relates to Nucleic Acid. In words: Induction of Escherichia coli DNA cleavage at 25 mg after 2 hrs using ethidium bromide staining by agarose gel electrophoresis methos. It is filed as nucleic-acid assay. An outline of the steps:
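Genomic DNA came from E. coli grown 24 h at 37 °C in nutrient broth. It was extracted by SDS/EDTA lysis, phenol then chloroform–isoamyl alcohol, and ethanol precipitation, and dissolved in TAE. Samples were incubated with the DNA 2 h at 37 °C, mixed 1:1 with bromophenol blue, and run on agarose in TAE at 50 V alongside a DNA marker. Gels were ethidium bromide stained 10–15 min and cleavage judged visually.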

Experiment [9] concerns Rattus norvegicus. In words: Anticonvulsant activity in Wistar albino rat assessed as time spent on tonic flexion phase at 60 mg/kg by MES test (RVb = 3.12 +/- 0.31 sec). It is filed as functional. An outline of the steps: as §1
Experiment [10] has as its system Rattus norvegicus. In words: Anticonvulsant activity in Wistar albino rat assessed as time spent on tonic extensor phase at 60 mg/kg by MES test (RVb = 11 +/- 0.57 sec). Type of experiment: functional. An outline of the steps: as §1
In experiment [11] the test system is Rattus norvegicus. In words: Anticonvulsant activity in Wistar albino rat assessed as time spent on clonic convulsions phase at 60 mg/kg by MES test (RVb = 16.80 +/- 2.50 sec). Type of experiment: functional. An outline of the steps:
as §1

For experiment [12], the system named is Rattus norvegicus. In words: Anticonvulsant activity in Wistar albino rat assessed as time spent on stupor phase at 60 mg/kg by MES test (RVb = 218.33 +/- 5.80 sec). Type of experiment: functional. An outline of the steps: as §1
Experiment [13] relates to Rattus norvegicus. Nature of the experiment: Anticonvulsant activity in Wistar albino rat assessed as time spent on tonic flexion phase at 80 mg/kg by MES test (RVb = 3.12 +/- 0.31 sec). It is filed as functional. An outline of the steps:
as §1

In experiment [14] the test system is Rattus norvegicus. Nature of the experiment: Anticonvulsant activity in Wistar albino rat assessed as time spent on tonic extensor phase at 80 mg/kg by MES test (RVb = 11 +/- 0.57 sec). Type of experiment: functional. The procedure, abridged:
as §1

Experiment [15] relates to Rattus norvegicus. In words: Anticonvulsant activity in Wistar albino rat assessed as time spent on clonic convulsions phase at 80 mg/kg by MES test (RVb = 16.80 +/- 2.50 sec). Type of experiment: functional. The procedure, abridged:
as §1

Experiment [16] relates to Rattus norvegicus. In words: Anticonvulsant activity in Wistar albino rat assessed as time spent on stupor phase at 80 mg/kg by MES test (RVb = 218.33 +/- 5.80 sec). Type of experiment: functional. The procedure, abridged: as §1
In experiment [17] the test system is Rattus norvegicus. Nature of the experiment: Anticonvulsant activity in Wistar albino rat assessed as time spent on tonic flexion phase at 75 mg/kg by MES test (RVb = 3.12 +/- 0.31 sec). Type of experiment: functional. An outline of the steps:
as §1

Experiment [18] has as its system Rattus norvegicus. Nature of the experiment: Anticonvulsant activity in Wistar albino rat assessed as time spent on tonic extensor phase at 75 mg/kg by MES test (RVb = 11 +/- 0.57 sec). Type of experiment: functional. The procedure, abridged:
as §1

For experiment [19], the system named is Rattus norvegicus. Nature of the experiment: Anticonvulsant activity in Wistar albino rat assessed as time spent on clonic convulsions phase at 75 mg/kg by MES test (RVb = 16.80 +/-2.50 sec). Type of experiment: functional. An outline of the steps:
as §1

The subject of experiment [20] is Rattus norvegicus. Nature of the experiment: Anticonvulsant activity in Wistar albino rat assessed as time spent on stupor phase at 75 mg/kg by MES test (RVb = 218.33 +/- 5.80 sec). It is filed as functional. An outline of the steps: as §1
Experiment [21] concerns Rattus norvegicus. Nature of the experiment: Anticonvulsant activity in Wistar albino rat assessed as time spent on tonic flexion phase at 20 mg/kg by MES test (RVb = 3.12 +/- 0.31 sec). It is filed as functional. The procedure, abridged:
as §1

Experiment [22] concerns Rattus norvegicus. In words: Anticonvulsant activity in Wistar albino rat assessed as time spent on tonic extensor phase at 20 mg/kg by MES test (RVb = 11 +/- 0.57 sec). Type of experiment: functional. The procedure, abridged: as §1
For experiment [23], the system named is Rattus norvegicus. Nature of the experiment: Anticonvulsant activity in Wistar albino rat assessed as time spent on clonic convulsions phase at 20 mg/kg by MES test (RVb = 16.80 +/- 2.50 sec). It is filed as functional. An outline of the steps: as §1
The test system of experiment [24] is Rattus norvegicus. In words: Anticonvulsant activity in Wistar albino rat assessed as time spent on stupor phase at 20 mg/kg by MES test (RVb = 218.33 +/- 5.80 sec). It is filed as functional. The procedure, abridged:
as §1

Experiment [25] concerns Rattus norvegicus. In words: Anticonvulsant activity in Wistar albino rat assessed as time spent on tonic flexion phase at 82 mg/kg by MES test (RVb = 3.12 +/- 0.31 sec). Type of experiment: functional. An outline of the steps: as §1
Experiment [26] relates to Rattus norvegicus. Nature of the experiment: Anticonvulsant activity in Wistar albino rat assessed as time spent on tonic extensor phase at 82 mg/kg by MES test. Type of experiment: functional. An outline of the steps: as §1
Experiment [27] concerns Rattus norvegicus. In words: Anticonvulsant activity in Wistar albino rat assessed as time spent on clonic convulsions phase at 82 mg/kg by MES test (RVb = 16.80 +/- 2.50 sec). Type of experiment: functional. The procedure, abridged: as §1
The subject of experiment [28] is Rattus norvegicus. In words: Anticonvulsant activity in Wistar albino rat assessed as time spent on stupor phase at 82 mg/kg by MES test (RVb = 218.33 +/- 5.80 sec). It is filed as functional. The procedure, abridged: as §1

Structures are written as SMILES. Activity calls are given as the source filed them. The calls are words filed in the database; no cut-off is given here.

In the case of `Oc1cc(-c2nnc(CSc3nc4ccccc4[nH]3)o2)cc(O)c1O`, the Activity with Rattus norvegicus [1] worked out at 386.4 mg/dL; in the experiment with Rattus norvegicus [2], 73.33 mg/dL; in the experiment with Rattus norvegicus [3], 174.2 mg/dL; in the experiment on Rattus norvegicus [4], 110 mg/dL.

As for `COc1ccc(Cl)cc1C(=O)NCCc1ccc(S(=O)(=O)NC(=O)NC2CCCCC2)cc1` [GLYBURIDE], the Activity was 139.2 mg/dL in the experiment with Rattus norvegicus [1], 176.8 mg/dL in the experiment on Rattus norvegicus [3] and 105.7 mg/dL in the experiment with Rattus norvegicus [4].

On to `O=[N+]([O-])c1ccc(-c2nnc(CSc3nc4ccccc4[nH]3)o2)cc1`, for which the Activity with Rattus norvegicus [1] came to 158.7 mg/dL; in the experiment on Rattus norvegicus [2], 78.33 mg/dL; in the experiment with Rattus norvegicus [3] it was 154.5 mg/dL; in the experiment with Rattus norvegicus [4], 110 mg/dL.

On to `O=C(CSc1nc2ccccc2[nH]1)NN1C(=O)CSC1c1ccc(O)cc1` (configuration not stated), for which the Time is 3.96 s in the experiment with Rattus norvegicus [5], 3.73 s in the experiment on Rattus norvegicus [6], 1.02 s with Rattus norvegicus [7] and 202.1 s in the experiment on Rattus norvegicus [8]. Besides, the result in the experiment with Nucleic Acid was Active.

Turning to `O=C1NC(=O)C(=O)C(=O)N1` [ALLOXAN], in the experiment with Rattus norvegicus [1], the Activity amounted to 339.8 mg/dL.

Consider `O=C(CSc1nc2ccccc2[nH]1)NN1C(=O)CSC1c1c(O)ccc2ccccc12` (configuration not stated), for which the Time in the experiment with Rattus norvegicus [9] worked out at 3.08 s; in the experiment with Rattus norvegicus [10], 3.98 s; with Rattus norvegicus [11], 1.8 s; in the experiment with Rattus norvegicus [12] it was 172.5 s.

With `Oc1ccc(-c2nnc(CSc3nc4ccccc4[nH]3)o2)cc1`, the Activity came to 166.2 mg/dL in the experiment with Rattus norvegicus [1], 80.83 mg/dL with Rattus norvegicus [2], 167.5 mg/dL in the experiment with Rattus norvegicus [3] and 125 mg/dL in the experiment on Rattus norvegicus [4]. For the same compound, the result in the experiment with Nucleic Acid was inactive.

Consider `O=C(CSc1nc2ccccc2[nH]1)NN1C(=O)CSC1c1ccccc1` (configuration not stated), for which the Time was found to be 3.2 s in the experiment with Rattus norvegicus [13], 9.2 s with Rattus norvegicus [14], 1.2 s in the experiment on Rattus norvegicus [15] and 192.5 s in the experiment with Rattus norvegicus [16].

Regarding `O=C(CSc1nc2ccccc2[nH]1)NN1C(=O)CSC1c1ccc(Cl)cc1` (configuration not stated), the Time with Rattus norvegicus [17] turned out to be 4.56 s; in the experiment with Rattus norvegicus [18], 12.1 s; in the experiment on Rattus norvegicus [19], 1.36 s; with Rattus norvegicus [20] it was 215.5 s.

Consider `O=C1NC(=O)C(c2ccccc2)(c2ccccc2)N1` [PHENYTOIN], for which the Time in the experiment with Rattus norvegicus [21] is on record as 2.87 s; in the experiment with Rattus norvegicus [22], 0 s; in the experiment on Rattus norvegicus [23], 4.9 s; in the experiment with Rattus norvegicus [24] it was 158.6 s.

Take `COc1cccc(C2SCC(=O)N2NC(=O)CSc2nc3ccccc3[nH]2)c1O` (configuration not stated): the Time in the experiment on Rattus norvegicus [25] is reported as 3.3 s; in the experiment with Rattus norvegicus [26] it was 4.21 s; in the experiment on Rattus norvegicus [27], 16.2 s; in the experiment on Rattus norvegicus [28], 213.8 s.

(Values after ChEMBL document CHEMBL1157848, “Derivatives of benzimidazole pharmacophore: synthesis, anticonvulsant, antidiabetic and DNA cleavage studies” (2010).)
